# Experimental data reported in ChEMBL document CHEMBL4184148 (Bioorg Med Chem Lett, 2017).
# How the values were obtained:
# [1] = tested on: Phosphatidylinositol 4,5-bisphosphate 3-kinase catalytic subunit alpha isoform (Homo sapiens), P42336 [H1047L]; test: Binding affinity to human partial length PIK3CA H1047L mutant (R108 to N1068 residues) expressed in HEK293 cells at 1 uM by Kinomescan method relative to control; type: cell-based
# [2] = target: Serine/threonine-protein kinase PLK1 (Homo sapiens) (UniProt P53350); test: Binding affinity to wild-type human partial length PLK1 (A33 to F325 residues) expressed in HEK293 cells at 1 uM by Kinomescan method relative to control; type: cell-based
# Serine/threonine-protein kinase PLK1 (Homo sapiens), sequence (P53350 whole entry, the tested form may be a part): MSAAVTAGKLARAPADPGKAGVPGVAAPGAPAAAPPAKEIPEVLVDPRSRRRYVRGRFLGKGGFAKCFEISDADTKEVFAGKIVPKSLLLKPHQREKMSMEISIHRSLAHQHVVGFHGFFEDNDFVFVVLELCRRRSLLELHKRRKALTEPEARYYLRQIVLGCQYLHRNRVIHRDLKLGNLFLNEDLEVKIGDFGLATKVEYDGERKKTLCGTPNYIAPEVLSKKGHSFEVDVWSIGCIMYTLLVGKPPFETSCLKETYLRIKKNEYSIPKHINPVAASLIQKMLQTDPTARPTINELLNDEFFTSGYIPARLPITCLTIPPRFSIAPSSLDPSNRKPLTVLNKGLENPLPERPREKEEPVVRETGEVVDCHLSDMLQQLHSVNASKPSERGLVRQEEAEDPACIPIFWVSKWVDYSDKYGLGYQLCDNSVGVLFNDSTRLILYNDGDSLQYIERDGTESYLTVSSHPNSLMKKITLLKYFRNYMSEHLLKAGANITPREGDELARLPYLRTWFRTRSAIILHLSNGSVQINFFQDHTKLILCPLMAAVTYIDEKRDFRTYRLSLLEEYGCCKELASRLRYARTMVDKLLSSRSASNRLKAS
# [3] = target: Cyclin-dependent kinase 14 (Homo sapiens) (UniProt O94921); test: Binding affinity to wild-type human full length PFTK1 (M1 to H451 residues) expressed in Escherichia coli BL21 at 1 uM by Kinomescan method relative to control
# How it was run: (§1)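 Kinome-wide competition binding panel run by an outside provider, with each compound tested at a single concentration. Activity is read against the kinase panel.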
# [4] = target: Tyrosine-protein kinase TXK (Homo sapiens) (UniProt P42681); test: Binding affinity to wild-type human partial length TXK (L238 to W527 residues) expressed in Escherichia coli BL21 at 1 uM by Kinomescan method relative to control
# [5] = target: Mitogen-activated protein kinase kinase kinase 2 (Homo sapiens) (UniProt Q9Y2U5); test: Binding affinity to wild-type human partial length MAP3K2 (S315 to H619 residues) expressed in HEK293 cells at 1 uM by Kinomescan method relative to control; type: cell-based
# [6] = tested on: Leucine-rich repeat serine/threonine-protein kinase 2 (Homo sapiens), Q5S007 [G2019S]; test: Binding affinity to human partial length LRRK2 G2019S mutant (H970 to E2527 residues) expressed in HEK293 cells at 1 uM by Kinomescan method relative to control; type: cell-based
# [7] = target: Dual specificity protein kinase CLK1 (Homo sapiens) (UniProt P49759); test: Binding affinity to wild-type human full length CLK1 (M1 to I484 residues) expressed in Escherichia coli BL21 at 1 uM by Kinomescan method relative to control
# How it was run: (§2)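 Run as one kinome-wide competition binding panel with each compound at a single fixed concentration. Results were plotted as a kinome-wide selectivity map.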
# [8] = target: Discoidin domain-containing receptor 2 (Homo sapiens) (UniProt Q16832); test: Binding affinity to wild-type human partial length DDR2 (V555 to E855 residues) expressed in HEK293 cells at 1 uM by Kinomescan method relative to control; type: cell-based
# [9] = target: Tyrosine-protein kinase receptor UFO (Homo sapiens) (UniProt P30530); test: Binding affinity to wild-type human partial length AXL (R497 to Y821 residues) expressed in Escherichia coli BL21 at 1 uM by Kinomescan method relative to control
# Tyrosine-protein kinase receptor UFO (Homo sapiens), sequence (P30530 whole entry, the tested form may be a part): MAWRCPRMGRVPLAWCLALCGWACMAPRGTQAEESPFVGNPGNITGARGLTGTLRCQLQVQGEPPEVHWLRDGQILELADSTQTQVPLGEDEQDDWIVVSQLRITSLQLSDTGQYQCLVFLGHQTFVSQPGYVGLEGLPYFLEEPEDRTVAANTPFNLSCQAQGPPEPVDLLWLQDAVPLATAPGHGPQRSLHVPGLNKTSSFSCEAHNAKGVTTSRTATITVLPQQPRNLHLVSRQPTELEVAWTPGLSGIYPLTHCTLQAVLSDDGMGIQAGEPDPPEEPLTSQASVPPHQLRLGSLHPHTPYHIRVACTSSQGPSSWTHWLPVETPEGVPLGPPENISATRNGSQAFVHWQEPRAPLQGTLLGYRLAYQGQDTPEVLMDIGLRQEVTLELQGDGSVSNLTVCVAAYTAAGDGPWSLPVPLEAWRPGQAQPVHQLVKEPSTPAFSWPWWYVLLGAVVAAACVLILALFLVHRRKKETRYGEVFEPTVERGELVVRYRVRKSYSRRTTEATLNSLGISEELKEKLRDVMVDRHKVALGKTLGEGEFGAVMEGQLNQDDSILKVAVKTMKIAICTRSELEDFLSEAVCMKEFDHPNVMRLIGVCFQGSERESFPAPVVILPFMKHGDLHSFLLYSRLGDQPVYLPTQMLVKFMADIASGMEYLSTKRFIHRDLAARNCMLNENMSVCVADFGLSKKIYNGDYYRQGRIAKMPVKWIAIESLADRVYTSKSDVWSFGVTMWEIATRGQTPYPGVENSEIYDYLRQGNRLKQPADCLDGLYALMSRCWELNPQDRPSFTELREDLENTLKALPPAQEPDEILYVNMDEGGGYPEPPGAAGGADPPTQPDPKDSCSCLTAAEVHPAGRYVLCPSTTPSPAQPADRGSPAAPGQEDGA
# [10] = target: Epidermal growth factor receptor (Homo sapiens) (UniProt P00533); test: Binding affinity to human partial length EGFR L747-T751del/Sins mutant expressed in Escherichia coli BL21 at 1 uM by Kinomescan method relative to control
# Epidermal growth factor receptor (Homo sapiens), sequence (P00533 whole entry, the tested form may be a part): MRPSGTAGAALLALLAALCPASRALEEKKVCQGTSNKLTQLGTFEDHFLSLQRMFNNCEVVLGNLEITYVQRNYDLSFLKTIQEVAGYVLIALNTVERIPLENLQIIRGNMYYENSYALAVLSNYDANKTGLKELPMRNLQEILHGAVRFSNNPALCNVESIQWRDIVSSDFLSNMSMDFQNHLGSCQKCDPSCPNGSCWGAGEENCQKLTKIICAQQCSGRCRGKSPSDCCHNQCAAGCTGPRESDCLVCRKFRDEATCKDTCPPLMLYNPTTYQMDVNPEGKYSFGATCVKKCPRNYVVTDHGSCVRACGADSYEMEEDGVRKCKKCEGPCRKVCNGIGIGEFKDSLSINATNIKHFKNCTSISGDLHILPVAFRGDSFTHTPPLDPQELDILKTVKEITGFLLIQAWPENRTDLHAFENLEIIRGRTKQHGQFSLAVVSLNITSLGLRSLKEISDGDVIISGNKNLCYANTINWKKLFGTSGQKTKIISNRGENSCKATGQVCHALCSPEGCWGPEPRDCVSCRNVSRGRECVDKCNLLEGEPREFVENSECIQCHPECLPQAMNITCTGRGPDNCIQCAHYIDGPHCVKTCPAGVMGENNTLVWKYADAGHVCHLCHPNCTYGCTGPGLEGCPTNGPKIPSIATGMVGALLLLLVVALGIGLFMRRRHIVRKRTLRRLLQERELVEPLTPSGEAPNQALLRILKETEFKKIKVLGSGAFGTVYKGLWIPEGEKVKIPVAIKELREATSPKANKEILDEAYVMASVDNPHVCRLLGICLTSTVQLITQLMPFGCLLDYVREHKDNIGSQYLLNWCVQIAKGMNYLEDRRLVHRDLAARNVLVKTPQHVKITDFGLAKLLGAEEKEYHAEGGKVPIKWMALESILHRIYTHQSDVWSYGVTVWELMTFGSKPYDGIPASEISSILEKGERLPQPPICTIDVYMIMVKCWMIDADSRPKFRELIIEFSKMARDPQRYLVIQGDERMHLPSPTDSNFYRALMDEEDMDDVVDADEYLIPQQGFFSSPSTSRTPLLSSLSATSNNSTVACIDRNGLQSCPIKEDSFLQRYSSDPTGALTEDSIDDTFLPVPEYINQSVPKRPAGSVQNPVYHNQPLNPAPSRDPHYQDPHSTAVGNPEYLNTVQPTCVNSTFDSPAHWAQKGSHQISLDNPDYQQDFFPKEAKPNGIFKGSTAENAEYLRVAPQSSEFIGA
# [11] = target: Megakaryocyte-associated tyrosine-protein kinase (Homo sapiens) (UniProt P42679); test: Binding affinity to wild-type human full length CTK (M43 to P508 residues) expressed in HEK293 cells at 1 uM by Kinomescan method relative to control; type: cell-based; how it was run: as §2
# [12] = target: Serine/threonine-protein kinase Nek9 (Homo sapiens) (UniProt Q8TD19); test: Binding affinity to wild-type human partial length NEK9 (P32 to R328 residues) expressed in Escherichia coli BL21 at 1 uM by Kinomescan method relative to control
# [13] = target: Tyrosine-protein kinase ABL1 (Homo sapiens) (UniProt P00519); test: Binding affinity to wild-type human phosphorylated ABL1 (S229 to K512 residues) expressed in HEK293 cells at 1 uM by Kinomescan method relative to control; type: cell-based
# [14] = target: Phosphatidylinositol 4-phosphate 5-kinase type-1 alpha (Homo sapiens) (UniProt Q99755); test: Binding affinity to wild-type human full length PIP5K1A (M1 to H562 residues) expressed in Escherichia coli BL21 at 1 uM by Kinomescan method relative to control; how it was run: as §1
# [15] = target: Calcium-dependent protein kinase 1 (Plasmodium falciparum) (UniProt P62344); test: Binding affinity to wild-type Plasmodium falciparum full length CDPK1 (M1 to S524 residues) expressed in HEK293 cells at 1 uM by Kinomescan method relative to control; type: cell-based
# [16] = target: Mast/stem cell growth factor receptor Kit (Homo sapiens) (UniProt P10721); test: Binding affinity to wild-type human partial length KIT (I571 to D952 residues) expressed in Escherichia coli BL21 at 1 uM by Kinomescan method relative to control
# [17] = target: Ribosomal protein S6 kinase alpha-4 (Homo sapiens) (UniProt O75676); test: Binding affinity to wild-type human partial length C-terminal RPS6KA4 kinase domain 2 (M375 to T705 residues) expressed in HEK293 cells at 1 uM by Kinomescan method relative to control; type: cell-based
# [18] = tested on: Phosphatidylinositol 4,5-bisphosphate 3-kinase catalytic subunit alpha isoform (Homo sapiens), P42336 [M1043I]; test: Binding affinity to human partial length PIK3CA M1043I mutant (R108 to N1068 residues) expressed in HEK293 cells at 1 uM by Kinomescan method relative to control; type: cell-based
# Phosphatidylinositol 4,5-bisphosphate 3-kinase catalytic subunit alpha isoform (Homo sapiens), P42336 [M1043I], sequence (P42336 whole entry M1043I, the tested form may be a part, canonical isoform): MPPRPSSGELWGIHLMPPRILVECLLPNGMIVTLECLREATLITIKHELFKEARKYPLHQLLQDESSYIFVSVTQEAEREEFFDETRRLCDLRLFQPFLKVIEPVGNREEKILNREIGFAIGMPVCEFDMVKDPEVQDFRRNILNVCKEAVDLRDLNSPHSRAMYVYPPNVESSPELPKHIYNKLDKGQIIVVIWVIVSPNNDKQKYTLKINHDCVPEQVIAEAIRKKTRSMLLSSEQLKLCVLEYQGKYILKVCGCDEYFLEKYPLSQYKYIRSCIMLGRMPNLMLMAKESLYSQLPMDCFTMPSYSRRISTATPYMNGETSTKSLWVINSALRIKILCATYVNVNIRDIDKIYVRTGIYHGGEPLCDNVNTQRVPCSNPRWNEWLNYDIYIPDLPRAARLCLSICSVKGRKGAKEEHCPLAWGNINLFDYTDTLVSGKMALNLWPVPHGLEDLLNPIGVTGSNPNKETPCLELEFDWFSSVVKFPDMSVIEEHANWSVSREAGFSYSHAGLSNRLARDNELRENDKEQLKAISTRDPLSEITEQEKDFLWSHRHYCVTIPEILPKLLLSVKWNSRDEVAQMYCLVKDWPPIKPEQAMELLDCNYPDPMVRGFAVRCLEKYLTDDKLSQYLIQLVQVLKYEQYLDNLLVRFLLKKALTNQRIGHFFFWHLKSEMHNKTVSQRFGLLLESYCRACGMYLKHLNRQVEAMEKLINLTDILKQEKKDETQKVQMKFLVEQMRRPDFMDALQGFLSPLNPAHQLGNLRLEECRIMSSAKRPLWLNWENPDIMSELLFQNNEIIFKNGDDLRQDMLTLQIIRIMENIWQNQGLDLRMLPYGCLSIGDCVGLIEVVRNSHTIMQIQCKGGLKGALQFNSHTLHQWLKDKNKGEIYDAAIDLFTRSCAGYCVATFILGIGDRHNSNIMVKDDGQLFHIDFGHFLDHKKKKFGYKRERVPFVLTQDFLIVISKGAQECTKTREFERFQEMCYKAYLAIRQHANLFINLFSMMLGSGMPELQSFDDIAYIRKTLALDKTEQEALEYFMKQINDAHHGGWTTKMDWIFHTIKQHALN
# [19] = target: Aurora kinase A (Homo sapiens) (UniProt O14965); test: Binding affinity to wild-type human partial length AURKA (E122 to K401 residues) expressed in HEK293 cells at 1 uM by Kinomescan method relative to control; type: cell-based; how it was run: as §1
# Aurora kinase A (Homo sapiens), sequence (O14965 whole entry, the tested form may be a part): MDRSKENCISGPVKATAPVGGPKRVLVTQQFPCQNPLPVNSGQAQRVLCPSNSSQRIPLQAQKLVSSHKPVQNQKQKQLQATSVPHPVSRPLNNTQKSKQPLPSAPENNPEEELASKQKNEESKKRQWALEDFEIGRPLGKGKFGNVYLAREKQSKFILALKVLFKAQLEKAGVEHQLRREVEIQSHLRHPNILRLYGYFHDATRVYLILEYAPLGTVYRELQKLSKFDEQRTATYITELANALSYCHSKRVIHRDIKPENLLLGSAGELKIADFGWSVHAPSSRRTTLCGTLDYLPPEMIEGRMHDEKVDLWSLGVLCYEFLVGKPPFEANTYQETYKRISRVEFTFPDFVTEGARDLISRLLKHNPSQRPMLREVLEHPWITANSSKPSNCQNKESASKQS
# [20] = target: Serine/threonine-protein kinase 3 (Homo sapiens) (UniProt Q13188); test: Binding affinity to wild-type human partial length MST2 (D17 to E318 residues) expressed in Escherichia coli BL21 at 1 uM by Kinomescan method relative to control
# [21] = target: STE20/SPS1-related proline-alanine-rich protein kinase (Homo sapiens) (UniProt Q9UEW8); test: Binding affinity to wild-type human partial length STK39 (P43 to I357 residues) expressed in HEK293 cells at 1 uM by Kinomescan method relative to control; type: cell-based
# [22] = target: Mitogen-activated protein kinase kinase kinase 1 (Homo sapiens) (UniProt Q13233); test: Binding affinity to wild-type human partial length MAP3K1 (L1202 to W1512 residues) expressed in HEK293 cells at 1 uM by Kinomescan method relative to control; type: cell-based
# [23] = target: Tyrosine-protein kinase Fyn (Homo sapiens) (UniProt P06241); test: Binding affinity to wild-type human partial length FYN (T243 to L534 residues) expressed in Escherichia coli BL21 at 1 uM by Kinomescan method relative to control
# [24] = target: Phosphatidylinositol 4-phosphate 3-kinase C2 domain-containing subunit beta (Homo sapiens) (UniProt O00750); test: Binding affinity to wild-type human partial length PIK3C2B (M1 to L1634 residues) expressed in HEK293 cells at 1 uM by Kinomescan method relative to control; type: cell-based
# [25] = target: Serine/threonine-protein kinase NIM1 (Homo sapiens) (UniProt Q8IY84); test: Binding affinity to wild-type human partial length NIM1 (Q44 to N355 residues) expressed in HEK293 cells at 1 uM by Kinomescan method relative to control; type: cell-based
# Serine/threonine-protein kinase NIM1 (Homo sapiens), sequence (Q8IY84 whole entry, the tested form may be a part): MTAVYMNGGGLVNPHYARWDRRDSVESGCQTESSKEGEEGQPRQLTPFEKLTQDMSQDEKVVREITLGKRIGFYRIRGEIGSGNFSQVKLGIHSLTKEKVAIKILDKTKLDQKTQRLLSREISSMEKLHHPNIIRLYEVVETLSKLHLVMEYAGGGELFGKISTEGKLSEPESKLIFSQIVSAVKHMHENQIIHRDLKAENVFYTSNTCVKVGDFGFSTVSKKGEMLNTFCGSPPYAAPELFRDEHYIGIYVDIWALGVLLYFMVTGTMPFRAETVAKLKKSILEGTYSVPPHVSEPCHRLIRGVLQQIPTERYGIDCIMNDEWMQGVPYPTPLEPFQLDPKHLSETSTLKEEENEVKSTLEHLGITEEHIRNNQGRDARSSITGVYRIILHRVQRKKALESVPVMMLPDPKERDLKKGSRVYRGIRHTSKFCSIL
# Phosphatidylinositol 4,5-bisphosphate 3-kinase catalytic subunit alpha isoform (Homo sapiens), P42336 [H1047L], sequence (P42336 whole entry H1047L, the tested form may be a part, canonical isoform): as the sequence (P42336 whole entry M1043I, the tested form may be a part, canonical isoform) above, with I1043M, H1047L counted along it
Structure (SMILES),Activity [1] [%],Activity [2] [%],Activity [3] [%],Activity [4] [%],Activity [5] [%],Activity [6] [%],Activity [7] [%],Activity [8] [%],Activity [9] [%],Activity [10] [%],Activity [11] [%],Activity [12] [%],Activity [13] [%],Activity [14] [%],Activity [15] [%],Activity [16] [%],Activity [17] [%],Activity [18] [%],Activity [19] [%],Activity [20] [%],also measured
CCC(=O)Nc1ccc(C(=O)Nc2ccc(Nc3ncc4c(n3)N(C)c3ccc(C)cc3C(=O)N4C)cc2)cc1,70,100,95,93,66,100,98,89,87,89,95,100,90,100,74,84,51,83,0.45,70,Activity [21]: 73%; Activity [22]: 76%; Activity [23]: 100%; Activity [24]: 79%; Activity [25]: 100%
C=CC(=O)Nc1ccc(C(=O)Nc2ccc(Nc3ncc4c(n3)N(C)c3ccc(C)cc3C(=O)N4C)cc2)cc1,63,91,100,100,85,99,100,96,95,81,100,97,94,100,100,98,96,64,0,100,Activity [21]: 88%; Activity [22]: 83%; Activity [23]: 81%; Activity [24]: 98%; Activity [25]: 98%
